Bioassay records: PubChem, several laboratories
Sampled rows, rich in hits. Any-hit rate of the full collection: about 2.4%.
HNF4A DNA FP: change in binding of human HNF4 alpha to DNA; HNF4a-FITC DNA binding, fluorescence polarization, 1 h; activity change, % at 10 µM; 360,000 tested, 0.3% active; in the data active = activity change above about 30%, passing the limit was not always enough
TPT1 inhibitor: blocks Candida albicans tRNA 2'-phosphotransferase; 300,000 tested, 0.81% active; inhibition, % at 5 µM; AID 1962; recombinant caTPT1, FP RNA substrate dephosphorylation;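 active = inhibition above the mean of all tested compounds plus 3 SD, set per screening campaign, cut at about 24% in these data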
CSN inh: CSN deneddylation inhibition | Q92905 | Purified CSN, SCF-Nedd8-OG deneddylation, fluorescence polarization | inhibition, % at 12.5 µM | 360,000 tested, 0.38% active;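 active = pattern-corrected inhibition above about 35%, with an unprinted fluorescence ratio check between 0.5 and 1.5, limit read from the data, passing the limit was not always enough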
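Detection – fluorescence polarization · System – HEK293T-derived human Csn5 enzyme · Controls – substrate-only high control, full reaction low control · Timing – 90 min, room temperature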
Rpn11 inh: inhibitors of human proteasome Rpn11 | O00487 | human 26S proteasome, Ub4-pepOG fluorescence polarization; 20S core pre-blocked with epoxomicin | inhibition, % at 20 µM | 360,000 tested, 0.59% active | AID 588493;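 active = inhibition at 20 µM, scaled to each plate's controls, above about 33%, limit read from the data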
Rin1-Abl PPI inh: blocks binding of human Rin1 to Abl. 360,000 tested, 0.4% active. inhibition, % at 7.35 µM. TR-FRET Rin1/Abl binding, biochemical; in the data active = inhibition above about 5%, passing the limit was not always enough
Neddylation inh: blocks human cullin neddylation | P61081+Q13564 | TR-FRET cullin neddylation, biochemical | inhibition, % at 25 µM | 360,000 tested, 0.58% active; in the data active = inhibition above about 36%
Target sequence (P61081 whole entry, looked up): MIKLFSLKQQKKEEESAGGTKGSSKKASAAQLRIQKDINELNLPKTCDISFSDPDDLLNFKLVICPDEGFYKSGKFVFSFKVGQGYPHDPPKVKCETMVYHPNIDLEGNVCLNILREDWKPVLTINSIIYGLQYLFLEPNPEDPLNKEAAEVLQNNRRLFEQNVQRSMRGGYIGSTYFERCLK
Target sequence (Q13564 whole entry, looked up): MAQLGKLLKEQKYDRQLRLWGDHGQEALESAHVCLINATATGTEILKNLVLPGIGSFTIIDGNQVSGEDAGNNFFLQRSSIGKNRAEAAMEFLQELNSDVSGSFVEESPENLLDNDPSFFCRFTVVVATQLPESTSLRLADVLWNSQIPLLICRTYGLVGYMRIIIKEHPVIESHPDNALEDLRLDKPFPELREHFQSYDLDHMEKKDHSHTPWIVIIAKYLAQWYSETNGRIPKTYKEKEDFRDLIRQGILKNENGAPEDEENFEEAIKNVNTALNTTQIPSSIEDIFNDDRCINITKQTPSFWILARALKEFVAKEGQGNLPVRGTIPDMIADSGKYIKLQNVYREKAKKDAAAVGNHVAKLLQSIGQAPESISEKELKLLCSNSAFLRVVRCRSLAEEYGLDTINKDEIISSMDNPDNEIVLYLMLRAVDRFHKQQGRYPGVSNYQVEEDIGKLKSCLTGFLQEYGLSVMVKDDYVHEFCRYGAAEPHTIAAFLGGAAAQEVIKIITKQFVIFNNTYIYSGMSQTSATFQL
Neddyl conf: cullin neddylation inhibition, confirmation. shares compounds with Neddylation inh. TR-FRET cullin neddylation biochemical assay. calls only at 25 µM. 1,800 tested, 13% active. AID 652217; in the data active = inhibition above about 40%;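 note: neddylation substrate is the cullin 1 ring ligase complex with SKP2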
Of the large screens only hits and unclear results are named; the others gave an inactive call (follow-up assays come after a bar, where shown).

COc1cc(-c2cc(C(=O)N3CCN(c4ccccn4)CC3)c3ccccc3n2)cc(OC)c1OC	Neddylation inh 42 | Neddyl conf inactive
CCN1/C(=C/c2ccc3ccccc3[n+]2CCCS(=O)(=O)[O-])C=Cc2cc(C)ccc21	none (no result: TPT1 inhibitor)
O=C(c1ccccc1)N(CCO)Cc1cc2cc3c(cc2[nH]c1=O)OCCO3	Neddylation inh 41.8 | Neddyl conf inactive
COc1ccc2oc(C(=O)OCC(=O)NC3CCCCC3)c(C)c2c1	Neddylation inh 66 | Neddyl conf inactive
Cc1ccc(-n2c(SCC(=O)OC(C)C)nnc2-c2ccncc2)cc1	Neddylation inh 40.7 | Neddyl conf inactive
COc1ccc(Cl)cc1Nc1nc(N)c2ccccc2n1	Neddylation inh 45.0 | Neddyl conf active
Cc1ccc(S(=O)(=O)N2C[C@H]3[C@H]4C(=O)N(c5ccccc5)C(=O)[C@H]4CC(=O)[C@H]3[C@@H]2c2ccccc2F)cc1	CSN inh 111.0 (no result: TPT1 inhibitor)
CS(=O)(=O)c1ccc(NC(=O)c2cc3c(cc2Cl)N2CCCCCC2=NS3(=O)=O)cc1	none (no result: TPT1 inhibitor)
O=C(Nc1ccc2nc(-c3ccccc3)[nH]c2c1)c1ccco1	none (not shown: Neddylation inh)
COCCNC(=O)c1cn(C)c2ccccc2c1=O	none
Clc1ccc(-c2ccc(CNCC3CCCO3)o2)cc1 (stereo not drawn)	none
Cc1ccc2nc(N3C(=O)C(O)=C(C(=O)c4ccc(C)o4)C3c3ccco3)sc2c1 (stereo not drawn)	none (no result: TPT1 inhibitor)
Cc1ccc2nc(N3C(=O)C(O)=C(C(=O)c4ccco4)C3c3ccc(O)cc3)sc2c1 (stereo not drawn)	none
CCOC(=O)Cn1nc(/C=C/c2ccc(C(C)C)cc2)ccc1=O	Neddylation inh 49
CN(CC(=O)Nc1cccc(F)c1)C(=O)c1cc(-c2ccco2)nc2ccccc12	CSN inh 55, Neddylation inh 42
C[C@@H]1CN([C@H](C)CO)C(=O)CCCn2cc(nn2)CO[C@H]1CN(C)S(=O)(=O)c1ccccc1	none (no result: TPT1 inhibitor)
OCCN(CCO)c1cc2c3ccccc3ccc2c2ccccc12	CSN inh 45 (no result: TPT1 inhibitor)
c1nc2sc3c(c2c2nnnn12)CCC3	Neddylation inh 41.0 | Neddyl conf inactive
CCOc1ccc(C(=O)N/N=C/c2ccc(-c3ccc(S(=O)(=O)Nc4ncccn4)cc3)o2)cc1	Neddylation inh 57.1 | Neddyl conf active
Cc1ccc(-n2nc(C)c(/C=N/n3c(C)n[nH]c3=S)c2Cl)cc1	Neddylation inh 46 | Neddyl conf inactive
Cc1nc(N2CCN(C(=O)c3ccco3)CC2)c(C#N)c2c1CCCC2	Neddylation inh 48.2 | Neddyl conf inactive
N#Cc1cccnc1N1CCN(C(=O)COCC(=O)O)CC1	Neddylation inh 42.4 | Neddyl conf active
CC(C)P(=O)(c1cccc(C(=O)O)c1)C(C)C	none
Cc1ccc2c(c1)COc1c3ccc(C(=O)NCCO)cc3nn1-2	Neddylation inh 53 | Neddyl conf active
Cc1nn(CC(=O)Nc2ccc3nc4n(c(=O)c3c2)CCCC4)c(C)c1[N+](=O)[O-]	none
O=C(O)/C=C/C(=O)Nc1ccc2nccnc2c1	Neddylation inh 41.1 | Neddyl conf inactive
COc1ccc(/C=C/C(=O)OCC(=O)Nc2ccc(Cl)c(S(=O)(=O)N(C)C)c2)cc1OC	none
O=C(O)c1ccc2c(=O)n3c(nc2c1)/C(=C/c1ccc(C(F)(F)F)cc1)CC3	Neddylation inh 49 | Neddyl conf active
O=C(Nc1cccc(-c2nc3ccccc3o2)c1)c1ccc(N2C(=O)C3C4C=CC(C4)C3C2=O)cc1 (stereo not drawn)	none
CCOC(=O)C1=CCC(c2cc3ccc(OC)cc3n2C(=O)OC(C)(C)C)NC1 (stereo not drawn)	none (no result: TPT1 inhibitor, Rpn11 inh, Rin1-Abl PPI inh)
O=C(NCc1ccccc1)C(c1ccc(C(F)(F)F)cc1)n1c(=O)c(-c2ccco2)nc2ccccc21 (stereo not drawn)	none (no result: TPT1 inhibitor, Rpn11 inh, Rin1-Abl PPI inh)
O=C1C(=Cc2cccs2)C(=O)c2ccccc21	none
COc1ccc(-c2nn(-c3ccccc3)cc2CO)cc1OC	Neddylation inh 39 | Neddyl conf inactive
Cn1ccnc1SCCNC(=O)CCc1nnc(CCc2ccccc2)o1	none
CCCCCCCCCCCCCCCC[n+]1ccccc1	Rpn11 inh 80.8 (no result: TPT1 inhibitor)
COc1ccccc1-n1cnnc1SCC(=O)NCC1CCCO1 (stereo not drawn)	none
CCOC(=O)N1CCc2c(sc3ncn(Cc4ccc(F)cc4)c(=O)c23)C1	none
COc1ccc(NS(=O)(=O)c2cccc(C(=O)N3CCN(C/C=C/c4ccccc4)CC3)c2)cc1	none (no result: TPT1 inhibitor)
COC(=O)c1ccc2c(c1)C(C)(C)C(/C=C/c1ccc(OC)c(OC)c1OC)=[N+]2C	none (not shown: Neddylation inh)
Cn1c(N/N=C/c2cccs2)nc2c1c(=O)n(Cc1ccccc1)c(=O)n2C	Neddylation inh 38.8 | Neddyl conf inactive
COc1ccc(C)cc1S(=O)(=O)n1ccnc1C	none
CC(=O)COc1ccc2c(-c3ccccc3)cc(=O)oc2c1C	none
O=C1NC[C@H](CCCCN2CCN(CCc3ccccc3)C(=O)C2=O)N(Cc2ccccc2)C1=O	none (no result: TPT1 inhibitor, Rpn11 inh, Rin1-Abl PPI inh)
CCCCN(C)c1c(C)nc2ccc(C(=O)NCc3ccc4c(c3)OCO4)cn12	none (no result: TPT1 inhibitor)
O=C(Nc1cc(C(=O)Nc2ccccc2C(=O)O)cc(C(=O)Nc2ccccc2C(=O)O)c1)c1ccccc1	Neddylation inh 49.0 | Neddyl conf inactive
COC(=O)C(CO)NC(=O)C(C)NC(=O)CNC(=O)OCc1ccccc1 (stereo not drawn)	none
COc1ccc(NC(=O)C(c2ccncc2)n2c(=O)c(-c3ccccc3)nc3ccccc32)cc1 (stereo not drawn)	Neddylation inh 50.8 (no result: TPT1 inhibitor, Rpn11 inh, Rin1-Abl PPI inh) | Neddyl conf inactive
CC(C)Cc1nn2c(N)c(/C=C3\C=Nc4ccccc43)c(=O)nc2s1	none
NS(=O)(=O)c1cc2c(cc1Cl)NC(CC1CCCC1)NS2(=O)=O (stereo not drawn)	none
N#Cc1nc(-c2ccc(F)cc2)oc1N1CCN(C(=O)c2ccco2)CC1	none
COc1cccc(-c2nc(C#N)c(N3CCN(C(=O)c4ccco4)CC3)o2)c1	Neddylation inh 56.1 | Neddyl conf inactive
O=C(NCc1ccccc1)N(Cc1cc2cc3c(cc2[nH]c1=O)OCO3)CC1CCCO1 (stereo not drawn)	Neddylation inh 41.2 | Neddyl conf inactive
Cc1ccc(CNC(=O)CC(C)S(=O)(=O)c2ccc3c(c2)NC(=O)CS3)o1 (stereo not drawn)	none
COCCn1c(C)cc(/C=C(\C#N)C(=O)OC(C)C(=O)Nc2ccc(NC(C)=O)cc2)c1C (stereo not drawn)	Neddylation inh 52 | Neddyl conf inactive
O=C(NCc1ccco1)c1cnn2c(C(F)(F)F)cc(-c3ccccc3)nc12	Neddylation inh 42 | Neddyl conf inactive
CCN(CC)c1ccc(C=C2SC(=S)NC2=O)cc1	none (not shown: TPT1 inhibitor, Rpn11 inh)
COC(=O)c1cccc(Nc2cc(C)nc(-c3ccccc3O)n2)c1	none
Cc1ccc(C)c(OCC(=O)N(Cc2ccccc2)c2c(N)n(Cc3ccccc3)c(=O)[nH]c2=O)c1	none (no result: TPT1 inhibitor)
